From ChEMBL document CHEMBL1145139, “Synthesis and pharmacological evaluation of 1-oxo-2-(3-piperidyl)-1,2,3,4- tetrahydroisoquinolines and related analogues as a new class of specific bradycardic agents possessing I(f) channel inhibitory activity” (2003) come the findings set out here.

Usually EC30 stands for the concentration needed for an effect of 30%. High values mean a need for much substance, low ones an effect from little substance.

What all share (format): functional
The test system of test [1] is Rattus norvegicus. Description: In vivo effect on mean blood pressure of anesthetized rats following 3 mg/kg i.v. The note with it: route intravenous. In a few lines:
(§1)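 Male Wister rats (270–350 g), anesthetized (pentobarbital ip per methods; urethane per text). Compound at 3 mg/kg (salt form) in aqueous solution or saline, iv via jugular vein catheter. HR taken from the blood-pressure pulse wave; MBP = DBP + (SBP−DBP)/3. Maximal percent change from initial value; mean ± SEM, three to four experiments.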

The species entered for another test is Cavia porcellus. Description: In vitro bradycardiac activity on isolated right atrium of guinea pig. To be noted: Cardiac atrium. Put shortly: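 Male Hartley guinea pigs (250–400 g); spontaneously beating right atria in Tyrode's solution at 37 °C, 95% O2/5% CO2, 1 g tension, 90 min equilibration. Compound added cumulatively at 45 min intervals; beat rate counted from isometric contraction. Value = concentration giving 30% reduction from initial spontaneous rate; mean ± SEM, three to six experiments.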

Test [2] relates to Rattus norvegicus. Description: In vivo effect on heart rate of anesthetized rats following 3 mg/kg i.v. The note with it: route intravenous. In a few lines: as §1

Molecules are shown by their SMILES.

Take `COc1cc2c(cc1OC)C(=O)N([C@@H]1CCCN(CCCOc3ccc4c(c3)OCO4)C1)CC2.Cl`: the Change with Rattus norvegicus [1] is -13%; with Rattus norvegicus [2] it was -55%. This compound also returned an EC30 in the test listed under Cavia porcellus of 79 nM.

Consider `COc1cc2c(cc1OC)C(=O)N([C@H]1CCCN(CCCOc3ccc4c(c3)OCO4)C1)CC2.Cl`, for which the Change is reported as -23% with Rattus norvegicus [1] and -53% in the test with Rattus norvegicus [2]. Moreover, the EC30 in the test listed under Cavia porcellus is 68 nM.

Turning to `COc1ccc(C(=O)N(C)C2CCCN(CCCOc3ccc4c(c3)OCO4)C2)cc1OC` (stereo not given), it took 3500 nM to reach the 30% level in the test filed under Cavia porcellus (EC30).

Turning to `COC(=O)c1ccc(OCCCN2CCCC(N3CCc4cc(OC)c(OC)cc4C3=O)C2)cc1.Cl` (stereo not given), the Change in the test on Rattus norvegicus [1] was -2.3%; in the test on Rattus norvegicus [2] it was -30%. In the test listed under Cavia porcellus, this compound gave an EC30 of 110 nM.

For `COc1cc2c(cc1OC)C(=O)N(C1CCCN(CCCOc3ccc(F)cc3)C1)CC2.Cl` (stereo not given), the Change is recorded as -17% in the test on Rattus norvegicus [1] and -39% in the test on Rattus norvegicus [2]. For the same compound, the EC30 in the test listed under Cavia porcellus worked out at 240 nM.

`COc1cc2c(cc1OC)C(=O)N(C1CCCN(CCCOc3ccc(Cl)cc3)C1)CC2.Cl` (stereo not given): the Change in the test on Rattus norvegicus [1] is -12%; in the test on Rattus norvegicus [2] it was -32%. In the test listed under Cavia porcellus, the EC30 is 350 nM.

As to `COc1ccc(OCCCN2CCCC(N3CCc4cc(OC)c(OC)cc4C3=O)C2)cc1OC.Cl` (stereo not given), the figures for the Change in the test on Rattus norvegicus [1] and in the test with Rattus norvegicus [2] were -18% and -56%, respectively. Also, the EC30 in the test listed under Cavia porcellus is 110 nM.

`COc1cc2[nH]c(=O)n(C3CCCN(CCCOc4ccc5c(c4)OCO5)C3)c(=O)c2cc1OC` (stereo not given) returned an EC30 in the test filed under Cavia porcellus of 920 nM.

As for `COc1cc2c(cc1OC)C(=O)N(C1CCCN(CCCOc3ccc(C)cc3)C1)CC2.Cl` (stereo not given), the Change in the test on Rattus norvegicus [1] is -12%; in the test with Rattus norvegicus [2], -37%. The concentration for an effect of 30% (EC30) in the test filed under Cavia porcellus was determined as 140 nM.

`COc1cc2c(cc1OC)C(=O)N(C1CCCN(CCCOc3ccc(O)cc3)C1)CC2` (stereo not given) registered a 30% effect concentration (EC30) in the test filed under Cavia porcellus of 890 nM.

In the test listed under Cavia porcellus, `COc1cc2c(cc1OC)C(=O)N(C1CCCN(CCCOc3ccc(OCc4ccccc4)cc3)C1)CC2` (stereo not given) gave an EC30 of 1300 nM.

In turn, `COc1cc2c(cc1OC)C(=O)N(C1CCCN(CCCOc3ccc(NC(C)=O)cc3)C1)CC2` (stereo not given) came in with an EC30 in the test filed under Cavia porcellus of 760 nM.

On to `COc1cc2c(cc1OC)C(=O)N(C1CCCN(CCCOc3cc(OC)c(OC)c(OC)c3)C1)CC2` (stereo not given), for which the EC30 in the test listed under Cavia porcellus was 1600 nM.

For `COc1cc2c(cc1OC)C(=O)N(C1CCCN(CCCOc3ccc([N+](=O)[O-])cc3)C1)CC2.Cl` (stereo not given), the Change was 41% in the test on Rattus norvegicus [1] and -5.6% in the test on Rattus norvegicus [2]. In addition, the EC30 in the test filed under Cavia porcellus was 270 nM.

`COc1cc2c(cc1OC)C(=O)N(C1CCCN(CCCOc3ccc4c(c3)CCC4)C1)CC2` (stereo not given) registered a concentration for an effect of 30% (EC30) in the test filed under Cavia porcellus of 890 nM.

As for `COc1cc2ncn(C3CCCN(CCCOc4ccc5c(c4)OCO5)C3)c(=O)c2cc1OC.Cl` (stereo not given), the values for the Change in the test on Rattus norvegicus [1] and in the test with Rattus norvegicus [2] were -20% and -34%, respectively. This compound also returned an EC30 in the test listed under Cavia porcellus of 260 nM.

For the compound `COc1cccc(OCCCN2CCCC(N3CCc4cc(OC)c(OC)cc4C3=O)C2)c1.Cl` (stereo not given), the Change in the test with Rattus norvegicus [1] was -11%; with Rattus norvegicus [2], -47%. The compound further returned an EC30 in the test filed under Cavia porcellus of 140 nM.

In the case of `COc1cc2c(cc1OC)C(=O)N(C1CCCN(CCCOc3ccccc3OC)C1)CC2` (stereo not given), it took 390 nM to reach the 30% level in the test filed under Cavia porcellus (EC30).

For `COc1ccc(OCCCN2CCCC(N3CCc4cc(OC)c(OC)cc4C3=O)C2)cc1.Cl` (stereo not given), the Change in the test with Rattus norvegicus [1] is on record as -16%; with Rattus norvegicus [2], -49%. This compound gave an EC30 in the test filed under Cavia porcellus of 99 nM.

Consider `COc1cc2c(cc1OC)C(=O)N(C1CCCN(CCCOc3ccc(OC(C)C)cc3)C1)CC2` (stereo not given), for which, in the test listed under Cavia porcellus, the EC30 amounted to 330 nM.

As for `COc1cc2c(cc1OC)C(=O)N(C1CCCN(CCCOc3ccc(C#N)cc3)C1)CC2.Cl` (stereo not given), the Change with Rattus norvegicus [1] is reported as -6.8%; in the test on Rattus norvegicus [2], -23%. The compound also came in with an EC30 in the test listed under Cavia porcellus of 240 nM.

For the compound `COc1ccc(C(=O)NC2CCCN(CCCOc3ccc4c(c3)OCO4)C2)cc1OC.Cl` (stereo not given), the Change was -11% in the test with Rattus norvegicus [1] and -29% in the test with Rattus norvegicus [2]. This compound had an EC30 in the test filed under Cavia porcellus of 420 nM.

As to `COc1cc2c(cc1OC)C(=O)N(C1CCCN(CCCOc3ccc(C(F)(F)F)cc3)C1)CC2` (stereo not given), the 30% effect level in the test filed under Cavia porcellus (EC30) was put at 790 nM.

`COc1cc2ccn(C3CCCN(CCCOc4ccc5c(c4)OCO5)C3)c(=O)c2cc1OC.Cl` (stereo not given): the Change in the test with Rattus norvegicus [1] is 11%; with Rattus norvegicus [2] it was -26%. In addition, the EC30 in the test filed under Cavia porcellus amounted to 200 nM.

As to `COc1cc2c(cc1OC)C(=O)N(C1CCCN(CCCOc3ccccc3)C1)CC2.Cl` (stereo not given), the Change was 3.2% in the test with Rattus norvegicus [1] and -32% in the test on Rattus norvegicus [2]. The EC30 in the test filed under Cavia porcellus was 390 nM.

As to `COc1cc2c(cc1OC)C(=O)N(C1CCCN(CCCOc3ccc4c(c3)OCO4)C1)CC2.Cl` (stereo not given), the Change is on record as -14% in the test on Rattus norvegicus [1] and -48% in the test on Rattus norvegicus [2]. The EC30 in the test filed under Cavia porcellus stood at 67 nM.

For `COc1cc2c(cc1OC)C(=O)N(C1CCCN(CCCOc3ccc4[nH]ccc4c3)C1)CC2` (stereo not given), the 30% effect level in the test listed under Cavia porcellus (EC30) was put at 360 nM.

`COc1cc2c(cc1OC)C(=O)N(C1CCCN(CCCOc3ccc(C(N)=O)cc3)C1)CC2` (stereo not given): the EC30 in the test filed under Cavia porcellus was determined as 5700 nM.

Regarding `COc1cc2c(cc1OC)CN(C1CCCN(CCCOc3ccc4c(c3)OCO4)C1)CC2.Cl` (stereo not given), the Change in the test on Rattus norvegicus [1] was -7.1%; with Rattus norvegicus [2], -47%. It took 250 nM to reach the 30% level in the test filed under Cavia porcellus (EC30).

For `COc1cc2c(cc1OC)C(=O)N(C1CCCN(CCCOc3ccc(Br)cc3)C1)CC2` (stereo not given), in the test filed under Cavia porcellus, the EC30 is 470 nM.

With `CCCOc1ccc(OCCCN2CCCC(N3CCc4cc(OC)c(OC)cc4C3=O)C2)cc1` (stereo not given), in the test filed under Cavia porcellus, the EC30 is 270 nM.

Take `COc1cc2c(cc1OC)C(=O)N(C1CCCN(CCCOc3ccc(N)cc3)C1)CC2` (stereo not given): the EC30 in the test filed under Cavia porcellus came out at 1600 nM.

In the case of `CCOc1ccc(OCCCN2CCCC(N3CCc4cc(OC)c(OC)cc4C3=O)C2)cc1.Cl` (stereo not given), the Change is -7.8% with Rattus norvegicus [1] and -49% with Rattus norvegicus [2]. Further, the EC30 in the test filed under Cavia porcellus is 97 nM.

On to `COc1cc2c(cc1OC)C(=O)N(C1CCCN(CCCOc3ccc4c(c3)OCCO4)C1)CC2.Cl` (stereo not given), for which the Change with Rattus norvegicus [1] was -12%; in the test on Rattus norvegicus [2], -44%. Further, the EC30 in the test filed under Cavia porcellus turned out to be 130 nM.

`COc1ccc(CCN(C)CCCN2CCc3cc(OC)c(OC)cc3CC2=O)cc1OC.Cl` [ZATEBRADINE HYDROCHLORIDE]: the Change with Rattus norvegicus [1] was 5.4%; in the test with Rattus norvegicus [2] it was -47%. The compound also registered an EC30 in the test listed under Cavia porcellus of 260 nM.
